Assay results of several laboratories.
Compare with care: the assays were run in different laboratories.
Target: Delta-type opioid receptor (OPRD1, Homo sapiens, UniProt P41143)

Structure (SMILES)	observed	technique	setting	Ki [nM]
Cc1cc(O)cc(C)c1C[C@H](N)C(=O)N[C@H](C)C(=O)NCC(=O)N[C@@H](Cc1ccc(Cl)cc1)C(=O)N(C)CCC[C@@]1(c2ccc(F)cc2)OCc2cc(C#N)ccc21	cell-free assay	–	–	4
CCCO[C@@]12Cc3cc(-c4ccccc4)cnc3[C@@H]3Oc4c(O)ccc5c4[C@@]31CCN(CC1CC1)[C@@H]2C5	ligand displacement	radioligand	cell membranes	7.48
C[C@@H](NC(=O)[C@@H](N)Cc1ccc(O)cc1)C(=O)NCC(=O)N[C@@H](Cc1ccccc1)C(=O)N(C)CCC[C@@]1(c2ccc(F)cc2)OCc2cc(C#N)ccc21	cell-free assay	–	–	57
Cc1ccc(CNC(=O)CNC(=O)[C@@H]2Cc3ccccc3CN2C(=O)[C@@H](N)Cc2c(C)cc(O)cc2C)cc1	ligand displacement	radioligand	cell membranes	0.31
Cc1cc(O)cc(C)c1C[C@H](N)C(=O)N1Cc2ccccc2CC1C(=O)NCC(=O)NC(Cc1ccc(Cl)cc1)C(=O)N(C)CCC[C@@]1(c2ccc(F)cc2)OCc2cc(C#N)ccc21 (stereo in doubt)	cell-free assay	–	–	20
Cc1cc(O)cc(C)c1C[C@H](N)C(=O)N1Cc2ccccc2C[C@H]1C(=O)NCC(=O)NCc1ccc(N)cc1	ligand displacement	radioligand	cell membranes	2
Oc1ccc2c3c1O[C@H]1c4ncc(-c5ccccc5)cc4C[C@@]4(OCCCc5cccnc5)[C@@H](C2)N(CC2CC2)CC[C@]314	ligand displacement	radioligand	cell membranes	5.89
CCCCCCCCCCCCCCCC(=O)O	ligand displacement	radioligand	cell membranes	5100
Cc1cc(F)ccc1/N=N/C(=O)NCC1(N(C)C)CCCCC1	cell-free assay	–	–	12000
Cc1cc(O)cc(C)c1C[C@H](N)C(=O)N1Cc2ccccc2C[C@@H]1C(=O)NCC(=O)NCc1ccccc1	ligand displacement	radioligand	cell membranes	3.2
CCCCCCCCC[C@@H]1CC(=O)NCC(=O)N[C@H](Cc2ccc(O)cc2)C(=O)NCC(=O)N[C@@H](Cc2ccccc2)C(=O)O1	ligand displacement	radioligand	–	21000
C[C@@H](NC(=O)C[C@@H](N)Cc1ccc(O)cc1)C(=O)NCC(=O)N[C@@H](Cc1ccccc1)C(=O)NNC(=O)[C@H](Cc1ccccc1)NC(=O)CNC(=O)[C@@H](C)NC(=O)C[C@@H](N)Cc1ccc(O)cc1	ligand displacement	radioligand	–	480
